This note sets out measurements from ChEMBL document CHEMBL4732185, “Synthesis, biological evaluation and structure-activity relationship of novel dichloroacetophenones targeting pyruvate dehydrogenase kinases with potent anticancer activity” (Eur J Med Chem, 2021).

Molecules are shown by their SMILES. Activity calls are given as the source filed them. The rule behind the calls is not given here.

What is called inhibition is the relative decrease from the control value, in per cent. Lower therefore signals a weak effect.

The subject of assay [1] is MCF7. Put plainly: Antiproliferative activity against human MCF7 cells assessed as growth inhibition at 1 uM after 72 hrs by MTT assay relative to control. Type of assay: functional. To be noted: for inhibition of growth at 1 µM: read-out: GI. In a few lines: (§1)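 Single-concentration MTT screen on MCF-7 and A549 cells grown in DMEM + 10% FBS. Cells at 3000–6000/well, cultured overnight, then given compound in buffer with 1% DMSO for 72 h. MTT (0.5 mg/mL) added for 4 h, formazan dissolved in DMSO, A570 read. Percent inhibition reported as the average ± S.D. of three independent measurements.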

In assay [2] the test system is MCF7. The assay can be described thus: Antiproliferative activity against human MCF7 cells assessed as growth inhibition at 10 uM after 72 hrs by MTT assay relative to control. Type of assay: functional. The following applies: read-out: GI. In a few lines: as §1
(In general: Tetrazolium assays rely on reduction of a dye to a coloured formazan, in cell work by metabolically active cells.)

Assay [3] has as its system A549. The assay can be described thus: Antiproliferative activity against human A549 cells assessed as growth inhibition at 10 uM after 72 hrs by MTT assay relative to control. Type of assay: functional. To be noted: read-out: GI. In a few lines:
as §1

For a further assay, the species on record is Homo sapiens. The assay can be described thus: Inhibition of PDK (unknown origin) using RYHGHSMSDP as substrate at 1 uM after 30 mins by Kinase-Glo luminescent assay. In general terms: Kinase-Glo reads ATP consumption through a luciferase reaction.
Assay [4] has as its system A549. The assay can be described thus: Antiproliferative activity against human A549 cells assessed as growth inhibition at 1 uM after 72 hrs by MTT assay relative to control. Type of assay: functional. The following applies: for inhibition of growth at 1 µM: read-out: GI. The method in brief:
as §1

Take `O=C(c1ccc(-c2ccsc2)c([N+](=O)[O-])c1)C(Cl)Cl`: the results for the inhibition of growth at 1 µM in the assay with MCF7 [1] and with A549 [4] were 7.5% and 14.4%, respectively. In addition, the values for the inhibition of growth at 10 µM in the assay with MCF7 [2] and in the assay with A549 [3] were 43.5% and 94.4%, respectively. Also, in the assay listed under Homo sapiens, the inhibition amounted to 26.5%.
For `CC(C)c1ccc(Oc2ccc(C(=O)C(Cl)Cl)cc2[N+](=O)[O-])cc1` the same measures were 28.7%, 12.5%, 85.7%, 90.7% and 39.4%.
On the same counts, the results for `O=C(c1ccc(NC2CC2)c([N+](=O)[O-])c1)C(Cl)Cl` are 25.7%, 21.6%, 96%, 95.7% and 17.5%.
Take `O=C(c1ccc(-n2cncn2)c([N+](=O)[O-])c1)C(Cl)Cl`: the “growth inhibition (GI)” value with MCF7 [1] and in the assay on A549 [4] was “inactive” in each case. In addition, the figures for the inhibition of growth at 10 µM in the assay with MCF7 [2] and in the assay on A549 [3] were 11.9% and 58.9%, respectively. The compound also displayed an inhibition in the assay filed under Homo sapiens of 17.4%.
As for `O=C(c1ccc(N2CCCC2)c([N+](=O)[O-])c1)C(Cl)Cl`, the inhibition of growth at 1 µM in the assay with MCF7 [1] was 23%; with A549 [4], 30.6%. In addition, the inhibition of growth at 10 µM in the assay on MCF7 [2] came to 94.6%; in the assay with A549 [3], 97.3%. Further, the inhibition in the assay listed under Homo sapiens worked out at 32.4%.
For `O=C(c1ccc(-c2ccc(F)cc2)c([N+](=O)[O-])c1)C(Cl)Cl` the same measures were 30.8%, 44.7%, 91.6%, 95.3% and 12.1%.
`O=C(c1ccc(-c2ccc(OC(F)(F)F)cc2)c([N+](=O)[O-])c1)C(Cl)Cl`: the inhibition of growth at 1 µM with MCF7 [1] was found to be 24.7%; in the assay with A549 [4] it was 36.3%. Further, the inhibition of growth at 10 µM amounted to 97.8% in the assay with MCF7 [2] and 93.6% in the assay on A549 [3]. The same compound had an inhibition in the assay filed under Homo sapiens of 21.4%.
On to `O=C(c1ccc(C2CC2)c([N+](=O)[O-])c1)C(Cl)Cl`, for which the inhibition of growth at 1 µM in the assay with MCF7 [1] was 31.3%; in the assay with A549 [4], 40.1%. Further, the figures for the inhibition of growth at 10 µM in the assay on MCF7 [2] and in the assay with A549 [3] were 87.8% and 95.9%, respectively. Also, the inhibition in the assay listed under Homo sapiens was determined as 17.3%.
Regarding `O=C(c1ccc(N2CCCCC2)c([N+](=O)[O-])c1)C(Cl)Cl`, the inhibition of growth at 1 µM with MCF7 [1] was found to be 22.4%; in the assay with A549 [4], 38.9%. Also, the inhibition of growth at 10 µM with MCF7 [2] turned out to be 95.8%; in the assay on A549 [3], 97.1%. The inhibition in the assay filed under Homo sapiens stood at 40.2%.
On the same counts, the results for `COc1ccc(Nc2ccc(C(=O)C(Cl)Cl)cc2[N+](=O)[O-])cc1OC` are 24.2%, 40.5%, 90.5%, 96.6% and 66.4%.
On the same counts, the results for `Cc1ccc(-c2ccc(C(=O)C(Cl)Cl)cc2[N+](=O)[O-])cc1` are 26.4%, 13.8%, 89.1%, 96% and 5.9%.
On the same counts, the results for `O=C(c1ccc(Nc2ccccc2)c([N+](=O)[O-])c1)C(Cl)Cl` are 26.3%, 46.1%, 97.1%, 97.4% and 60.7%.
As for `CCOc1ccc(Nc2ccc(C(=O)C(Cl)Cl)cc2[N+](=O)[O-])cc1`, the inhibition of growth at 1 µM with MCF7 [1] turned out to be 18.8%; in the assay on A549 [4] it was 52.9%. Also, the inhibition of growth at 10 µM in the assay on MCF7 [2] was 93.8%; in the assay on A549 [3], 97.4%. For the same compound, in the assay listed under Homo sapiens, the inhibition was 68.7%.
On the same counts, the results for `O=C(c1ccc(-n2ccnc2)c([N+](=O)[O-])c1)C(Cl)Cl` are 24.2%, 30.5%, 90.5%, 96.6% and 20.5%.
On the same counts, the results for `O=C(c1ccc(Nc2ccc(F)cc2)c([N+](=O)[O-])c1)C(Cl)Cl` are 17.9%, 23.2%, 97.8%, 98.9% and 50.1%.
On the same counts, the results for `O=C(c1ccc(N2CCOCC2)c([N+](=O)[O-])c1)C(Cl)Cl` are 18.9%, 10.1%, 90.4%, 95.6% and 36.9%.
Turning to `O=C(c1ccc(-c2ccccc2)c([N+](=O)[O-])c1)C(Cl)Cl`, the inhibition of growth at 1 µM was determined as 15.8% in the assay with MCF7 [1] and 8.9% in the assay with A549 [4]. Further, the inhibition of growth at 10 µM stood at 56.2% with MCF7 [2] and 92.6% in the assay on A549 [3]. For the same compound, in the assay listed under Homo sapiens, the inhibition was determined as 25.6%.
As for `COc1cccc2c1C(=O)c1c(O)c3c(c(O)c1C2=O)C[C@@](O)(C(=O)CO)C[C@@H]3O[C@H]1C[C@H](N)[C@H](O)[C@H](C)O1` [DOXORUBICIN], the results for the inhibition of growth at 1 µM in the assay with MCF7 [1] and in the assay on A549 [4] were 59.8% and 81.2%, respectively. In addition, the values for the inhibition of growth at 10 µM in the assay with MCF7 [2] and with A549 [3] were 97.5% and 98.5%, respectively.
As to `O=C(c1ccc(N2CCNCC2)c([N+](=O)[O-])c1)C(Cl)Cl`, in the assay with MCF7 [1], the “growth inhibition (GI)” value was “inactive”. The values for the inhibition of growth at 10 µM in the assay on MCF7 [2] and in the assay with A549 [3] were 57% and 93.1%, respectively. For the same compound, the inhibition in the assay listed under Homo sapiens was 48.6%. Also, in the assay with A549 [4], the inhibition of growth at 1 µM was 22.6%.
For `O=C(c1ccc(-n2ccnc2[N+](=O)[O-])c([N+](=O)[O-])c1)C(Cl)Cl`, the “growth inhibition (GI)” value in the assay with MCF7 [1] and with A549 [4] was “inactive” in each case. Besides, the results for the inhibition of growth at 10 µM with MCF7 [2] and in the assay with A549 [3] were 21.4% and 80.9%, respectively. The compound also displayed an inhibition in the assay filed under Homo sapiens of 8.1%.
For `CN(C)c1ccc(Nc2ccc(C(=O)C(Cl)Cl)cc2[N+](=O)[O-])cc1`, the inhibition of growth at 1 µM is 31.6% in the assay on MCF7 [1] and 75% with A549 [4]. Besides, the inhibition of growth at 10 µM in the assay with MCF7 [2] is 93.2%; in the assay on A549 [3] it was 98.6%. The inhibition in the assay filed under Homo sapiens came to 88.2%.
On the same counts, the results for `COc1ccc(Nc2ccc(C(=O)C(Cl)Cl)cc2[N+](=O)[O-])cc1` are 29.2%, 45%, 95.9%, 97.7% and 55.7%.
For the compound `CC(C)c1ccc(Sc2ccc(C(=O)C(Cl)Cl)cc2[N+](=O)[O-])cc1`, the inhibition of growth at 1 µM is 18.9% in the assay with MCF7 [1] and 12.9% with A549 [4]. In addition, the inhibition of growth at 10 µM in the assay on MCF7 [2] is 79.8%; in the assay with A549 [3], 76.3%. In addition, in the assay filed under Homo sapiens, the inhibition worked out at 19.5%.
On the same counts, the results for `Cc1ccc(Nc2ccc(C(=O)C(Cl)Cl)cc2[N+](=O)[O-])cc1` are 12.1%, 48.1%, 88.9%, 97.3% and 64.4%.
